# TRPC4 potent: TRPC4 (mouse) allosteric potentiation; B-score at 10 µM; 310,000 tested, 0.42% active; HEK293 TRPC4beta/mu-opioid, DAMGO EC20, Fluo-4 Ca2+ flux; hits give high values; AID 2227;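 active = B-score of calcium response area above 5 SD of library B-scores, with initial fluorescence ratio within 5 SD of library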;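 note: B-score of integrated fluorescence ratio over time as area under calcium response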
# TRPC4 act: TRPC4 (mouse) channel activation; Q9QUQ5; HEK293 TRPC4beta/mu-opioid, Fluo4 calcium fluorescence; hits give high values; B-score at 10 µM; 310,000 tested, 0.49% active;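 active = B-score above 5 SD of library B-scores, and initial fluorescence ratio not above library mean plus 5 SD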;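 note: positive B-score marks a calcium rise read as TRPC4 activation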
#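 System – HEK293 cells stably co-expressing mouse TRPC4beta and mu-opioid receptor · Signal – Fluo4 calcium-sensitive dye fluorescence, kinetic, 1 Hz baseline · Benchmarks – buffer (low) and maximal DAMGO (high) · Read-out – B score of integrated fluorescence ratio per well · Incubation – dye loading 45 min room temperature, 110 s kinetic read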
# TRPC6 inh: inhibitors of mouse TRPC6 channel | Q61143 | HEK293-TRPC6, membrane potential dye, ACh-evoked depolarization; hits give low values | B-score at 10 µM | 310,000 tested, 1.1% active | AID 2553;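 active = B-score under library mean minus 3 SD, initial fluorescence not abnormally high, positive integrated signal ratio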;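 note: B-score derived from integrated fluorescence ratio over the kinetic read; more negative B-score means stronger inhibition of depolarization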
# TRPC4 inh: blocks the mouse TRPC4 cation channel; B-score at 10 µM; HEK293 TRPC4beta/mu-opioid, DAMGO-evoked Fluo4 calcium flux; hits give low values; 300,000 tested, 0.39% active; Q9QUQ5;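 active = B-score over 3 SD under the library average, no early fluorescence shift, positive overall ratio signal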
#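 Assay system: Stable TRPC4beta/mu-opioid receptor HEK293 cells | Reagent: DAMGO in two steps, submaximal then maximal | Compound dosing: Single concentration per test compound | Signal: Fluo4 Ca2+ flux fluorescence | Evaluation: Per-well B score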
# TRPC6 act: activates the mouse TRPC6 cation channel. HEK293-TRPC6 membrane potential dye fluorescence; hits give high values. B-score at 10 µM. 310,000 tested, 0.13% active;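 active = B-score of the integrated fluorescence ratio above library mean plus 3 SD, and starting fluorescence ratio within library mean plus 5 SD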;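 note: higher score means more depolarization so channel activation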
# Active calls of the source: *; i = inactive; . = no result given. Most compounds without a hit are left out; they make up all but 2.3% or so of the library.
SMILES,TRPC4 potent,TRPC4 act,TRPC6 inh,TRPC4 inh,TRPC6 act
Clc1ccccc1CSc1nncn1-c1cccnc1,i,i,i,i,i
Cn1c(=O)[nH]c(=O)c2c1nc(N1CCN(Cc3ccccc3)CC1)n2CCCc1ccccc1,i,i,i,i,i
Cc1[nH]n(-c2ccccc2)c(=O)c1N=Nc1ccc2c(c1)OCCO2,i,i,i,i,i
Cc1cc(C(F)(F)F)nn1CC(=O)NNC(=S)Nc1ccc(Cl)cc1,i,i,i,i,i
Cc1c(CCC(=O)O)c(=O)oc2cc(OCc3cccc(Cl)c3)ccc12,i,i,i,i,i
CCCCCC(=O)NNC(=S)NC(=O)c1ccc([N+](=O)[O-])cc1,i,79*,i,i,i
COc1ccc(NC(=O)CN(C)CCOc2ccc(Cl)cc2)cc1OC,15*,i,i,i,i
O=C(CN(Cc1ccccc1)S(=O)(=O)c1ccccc1)N1CCOCC1,i,i,i,i,i
Cc1ccc(/C=N/NC(=O)C2COc3ccccc3O2)s1 (stereo unspecified),76*,i,i,i,i
COc1cccc(/C=C/C(=O)NNC(=O)CCN2CCN(Cc3ccccc3)CC2)c1,12*,48*,i,i,i
O=C(NCC(c1ccco1)N1CCc2ccccc21)C(=O)Nc1ccc(F)cc1F (stereo unspecified),i,i,i,i,i
COc1ccc(C(CNCC(O)COc2c(C)ccc(C)c2C)N(C)C)cc1 (stereo unspecified),i,68*,i,i,i
c1ccc(Cc2c[nH]c3ccccc23)cc1,i,i,i,-5*,i
CCOC(=O)C1(CCc2ccccc2)CCN(Cc2ccccn2)CC1,i,i,i,-8*,i
CNC(=S)N1N=C(c2ccc(C)cc2)CC1c1cc(OC)ccc1OC (stereo unspecified),17*,i,i,i,i
CCCCN(CC)CCCNC(=O)c1cc2c(-c3ccc(OC)c(OC)c3)nn(C)c2s1,i,82*,i,i,i
COC(=O)c1ccc(N2CCN(C)CC2)c(NC(=O)COc2ccccc2)c1,i,120*,i,i,i
COC(=O)c1ccccc1NC(=O)CN1CCN(C23CC4CC(CC(C4)C2)C3)CC1,i,i,i,i,20*
COc1ccc(CSCCN)cc1Cl,i,103*,i,i,i
CC(=O)c1c(C)[nH]c(C(=O)CN2C(=O)NC(C)(c3ccc(C)cc3)C2=O)c1C (stereo unspecified),i,44*,i,i,i
COc1cc(-c2noc(C)c2-c2ccc3[nH]ccc3c2)cc(OC)c1OC,i,i,i,i,i
Cc1ccc(-n2cccn2)c(CN2CCC(CO)(CCc3ccccc3)CC2)c1,i,56*,i,i,i
O=C(N/N=C\c1ccc[nH]1)C1COc2ccccc2O1 (stereo unspecified),i,51*,i,i,i
O=C(Nc1cccc(-c2cnc3ccccc3n2)c1)C1CC(=O)N(c2ccccc2)C1 (stereo unspecified),i,i,i,i,i
Oc1c(Br)cc(Br)cc1C=Nc1ccc2[nH]ncc2c1,i,i,i,-7*,i
SMILES,TRPC4 potent,TRPC4 act,TRPC6 inh,TRPC4 inh,TRPC6 act
CCn1c2ccccc2c2cc(/C=N/NC(=O)c3cc(O)cc(O)c3)ccc21,i,i,i,-6*,i
Cc1ccc(S(=O)(=O)N2CCN(CC(=O)Nc3ccc4c(c3)CCC4)CC2)cc1C,i,i,i,i,i
CCCCOc1ccc(CN=C(N)N)cc1Cl,i,i,i,i,i
O=C(O)c1cc(-c2ccc(/C=c3\sc4nc5ccc(Br)cc5n4c3=O)o2)ccc1Cl,i,i,i,i,40*
CN(C)c1ccc(C(CNC(=O)Cc2cccc3ccccc23)N(C)C)cc1 (stereo unspecified),i,77*,i,i,i
N#Cc1cnn(Cc2ccc(Cl)cc2)c1N,i,i,i,.,i
COc1ccc(NC(=O)N(CCCN2CCOCC2)Cc2cccnc2)c(OC)c1,i,i,i,i,i
CCCN(CCO)CCCc1ccccc1,11*,i,i,i,i
CN(C)/C(Cn1cncn1)=C1/N=C(c2ccccc2)OC1=O,i,i,i,i,i
CC(C)c1ccc(NC(=O)N2CCOCC2)cc1,i,i,i,i,i
COc1ccc2[nH]c3c(c2c1)CCN1C(=O)N([C@@H](C)C(=O)NCc2ccc(F)cc2)C(=O)[C@]31C,i,i,i,i,i
CN(C)CCCN(C(=O)c1ccc(S(=O)(=O)N(C)C2CCCCC2)cc1)c1nc2ccc(F)cc2s1,i,140*,i,i,i
Cc1cc2c(c(N)n1)c(=O)oc1ccccc12,i,i,i,i,i
Cc1cc(N2CCCCCC2)nc2ccc(F)cc12,i,i,i,-6*,i
COc1ccc(-c2cc(CNC(C)=O)on2)cc1,i,i,i,i,i
CCCS(=O)(=O)c1c(S(=O)(=O)CCC)c2ccc(C(N)=O)cn2c1C(=O)c1ccc(OC)cc1,20*,i,i,i,i
COc1ccc(Cl)cc1NC(=O)CCN1CCN(Cc2ccccc2)CC1,i,i,i,i,i
Cc1[nH]n(-c2ccc([N+](=O)[O-])cc2)c(=O)c1/C=N/N1CCOCC1,i,i,i,i,i
O=[N+]([O-])c1ccc(SCCc2ccccn2)cc1,14*,i,i,i,i
CC(=O)O[C@]1(C(C)=O)CC[C@H]2[C@@H]3C[C@H](C)C4=CC(=O)CC[C@]4(C)[C@H]3CC[C@@]21C,i,i,i,i,i
Cc1nc2c(C)cccc2c2c1CCS2,i,i,i,i,i
Cc1ccc(NC(=S)NC2CC3CCC(C2)N3Cc2ccco2)c(C)c1 (stereo unspecified),i,116*,i,i,i

# Screening results deposited in PubChem by Johns Hopkins Ion Channel Center.
